Source: PubChem BioAssay (Johns Hopkins Ion Channel Center)
hERG protect – hERG (human) protection from proarrhythmic block. CHO-hERG, FluxOR thallium flux, dofetilide IC70 present. Q12809. activation (rescue from dofetilide block), less the hit threshold, % at 10 µM. 310,000 compounds, 0.51% hits. AID 1511;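 active means activation above the mean of controls blocked by dofetilide plus 5 SD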;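 further: thallium influx through hERG after potassium depolarization seen as dye fluorescence rise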
KCNK3 block – human KCNK3 channel inhibition, primary screen; O14649; CHO-KCNK3 thallium flux, FluxOR fluorescence; hits give low values; B-score at 10 µM; 340,000 compounds, 0.84% hits; AID 602410;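 active means B-score under library mean minus 4 SD, starting fluorescence ratio at most library mean plus 5 SD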;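 further: more negative B-score means stronger inhibition of thallium flux through KCNK3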
KCNK9 inh – inhibitors of human KCNK9 two-pore domain potassium channel; Q9NPC2; HEK293 KCNK9, FluxOR thallium flux fluorescence; hits give low values; B-score at 10 µM; 310,000 compounds, 1.2% hits; AID 488922;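 active means ratio B-score over 3 SD below the library mean, with starting fluorescence within 5 SD of its mean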;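 further: negative B-score means less thallium flux so channel inhibition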
Target sequence (Q9NPC2 whole entry, looked up, the tested form may be a part): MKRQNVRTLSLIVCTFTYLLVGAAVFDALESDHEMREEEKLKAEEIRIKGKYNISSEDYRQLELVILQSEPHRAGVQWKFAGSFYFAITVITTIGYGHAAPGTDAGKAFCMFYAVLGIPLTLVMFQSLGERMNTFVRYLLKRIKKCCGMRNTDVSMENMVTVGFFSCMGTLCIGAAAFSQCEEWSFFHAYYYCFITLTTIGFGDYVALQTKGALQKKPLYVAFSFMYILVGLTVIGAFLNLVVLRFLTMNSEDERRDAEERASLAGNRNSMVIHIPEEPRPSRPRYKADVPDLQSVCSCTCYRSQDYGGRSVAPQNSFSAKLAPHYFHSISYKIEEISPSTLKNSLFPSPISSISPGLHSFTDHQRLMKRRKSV
KCNQ1 block – human KCNQ1 channel inhibition; P51787; CHO-K1 KCNQ1, FluxOR thallium flux fluorescence; hits give high values; B-score at 10 µM; 310,000 compounds, 1.3% hits; AID 2642;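 active means compounds whose thallium flux B-score, printed positive for inhibition, exceeds three library SD while starting fluorescence stays within three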;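 further: channel opened by potassium depolarization with thallium stimulus after 20 min compound exposure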
KCNQ1 pot – potentiates or activates the human KCNQ1 potassium channel. P51787. 310,000 compounds, 0.35% hits. CHO-K1 KCNQ1, thallium flux FluxOR fluorescence; hits give high values. B-score at 10 µM;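 active means fluorescence ratio B-score, a plate-corrected score, at least three library SD, with initial intensity B-score within 5 SD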
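Medium – assay buffer, equal DMSO in all wells · Material – CHO-K1 cell line with stable KCNQ1 potassium channel expression · Signal – kinetic FluxOR thallium fluorescence, 10-s 1-Hz baseline, 110-s post-stimulus read · Compound – single concentration per compound, DMSO matched to controls · Schedule – 37 °C overnight plating, 90-min dark dye load, 20-min compound pretreatment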
Kir21 inh – Kir2.1 (mouse) channel inhibition. B-score at 10 µM. 310,000 compounds, 0.85% hits. HEK293-Kir2.1, FluxOR thallium flux fluorescence; hits give low values;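 active means fluorescence ratio B-score at or below minus 3 SD of library scores, with starting-brightness B-score within 2 SD, cut at about -4.2 in these data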;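 further: channel flux triggered by added potassium and thallium sulfate stimulus; B-score of peak minus minimum fluorescence over baseline after thallium stimulus; more negative B-score means stronger Kir2.1 block with less thallium influx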
KCNK3 inh conf – human KCNK3 channel inhibition, confirmation assay | CHO-KCNK3 thallium flux, FluxOR fluorescence; 0% buffer, 100% carvedilol maximal block | 2,400 compounds, 99% hits | ratio percent of control, % at 10 µM | shares compounds with KCNK3 block;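 active means ratio percent of control, averaged over triplicates, above buffer control mean plus 5 SD, cut at about 64% in these data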;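 further: ratio is the fluorescence rise from min to max over baseline after thallium stimulus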
KCNK3 uninduced – activity in cells without induced KCNK3 expression; shares compounds with KCNK3 block; non-induced KCNK3 parental cells, FluxOR thallium flux; hits give low values; thallium flux ratio (lower = more inhibition) at 10 µM; 2,400 compounds, 40% hits; AID 651747;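 active means thallium flux ratio, averaged over three wells, more than 5 SD below the buffer control mean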;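 further: host cells are CHO cells without KCNK3 induction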
Numbers stand for hits; n = inactive; x = not tested or not shown. Hits are enriched below; roughly 3.7% of the tested compounds scored in any of these assays.

SMILES | hERG protect | KCNK3 block | KCNK9 inh | KCNQ1 block | KCNQ1 pot | Kir21 inh | KCNK3 inh conf | KCNK3 uninduced
COc1ccc(OC)c(CCNC(=O)c2ccc3c(=O)[nH]c4c(C(=O)NC(C)C)sc(=S)n4c3c2)c1 | n | -11.4 | n | 10 | n | n | 128.7 | n
Cc1ccc[n+](CC(=O)Nc2ccc(N(C)C)cc2)c1 | n | n | n | n | n | n | x | x
CCC(=NCc1ccco1)c1c(C(F)(F)F)[nH]n(-c2nc3ccccc3s2)c1=O | n | -9.05 | n | n | n | n | 114.0 | n
Cn1c(SCc2ccccc2)nc2ccsc2c1=O | n | -9.84 | n | n | n | n | 104.0 | n
CCCC(=O)Oc1c(S(=O)(=O)c2ccc(C)cc2)c(C)nn1C(C)(C)C | n | -8.8 | n | n | n | n | 90 | n
CN1c2ccccc2-c2nc3ccccc3n2C1c1ccccn1 (stereo unspecified) | n | -9.7 | n | n | n | n | 95 | n
CC12CC3OC3CC1CCC1C2CCC2(C)C1CCC21OCCO1 (stereo unspecified) | x | n | x | x | x | x | x | x
N#CCCN(C1CCCCC1)S(=O)(=O)c1cccc2nsnc12 | n | n | n | n | n | n | x | x
COc1ccc(Cl)cc1NC(=O)NCC1CCN(Cc2cc(C)ccc2C)CC1 | n | n | n | n | n | n | x | x
CCC(=O)N1CCN(c2ccc(NC(=O)c3cc4ccccc4o3)cc2Cl)CC1 | n | n | n | n | n | n | x | x
O=C1OC(c2ccccc2)(c2ccc3cc(O)ccc3c2)c2ccccc21 (stereo unspecified) | x | -16.4 | x | x | x | x | 128.3 | 0.113
O=C(NC1CCCCNC1=O)c1ccco1 (stereo unspecified) | n | n | n | n | n | n | x | x
O=C(CSc1ncnc2c1cnn2CCc1ccccc1)Nc1cccc(C(F)(F)F)c1 | n | -8.86 | n | n | n | n | 128.7 | 0.114
Cc1ccc(S(=O)(=O)N(C)C)cc1-n1c(SCC(=O)N(C)C)nc2ccccc2c1=O | n | n | n | n | n | n | x | x
COc1ccc(S(=O)(=O)N2CCC3(CC2)OCCN3S(=O)(=O)c2cccs2)cc1OC | n | n | n | n | n | n | x | x
COc1ccccc1N1CCN(CC(=O)Nc2nc(C)c(C(=O)N(C)C)s2)CC1 | n | n | n | n | n | n | x | x
Cc1ccc(C)c(C(=O)COC(=O)c2c(-c3ccccc3)noc2C)c1 | x | -14 | x | x | x | x | 136 | n
Cc1ccc(S(=O)(=O)c2ccc(C)cc2)cc1 | n | n | n | n | n | n | x | x
CCOC(=O)c1cc2sccc2n1CC(=O)c1ccc2c(c1)OCCO2 | n | -9.47 | n | n | n | n | 89.0 | n
O=C(NCCc1csc(-c2ccccc2)n1)c1ccc(Br)o1 | n | -11.1 | n | n | n | n | 91.7 | n
CCS(=O)(=O)c1ncc(Cl)c(C(=O)Nc2ccc(S(=O)(=O)N(C)c3ccccc3)cc2)n1 | n | n | n | n | n | n | x | x
COc1ccccc1-c1nnc(C2CCN(S(=O)(=O)c3ccccc3[N+](=O)[O-])CC2)o1 | n | n | n | n | n | n | x | x
Cc1cc(NC(=O)c2ccc(Cn3nc(C)c(Br)c3C)o2)no1 | n | n | n | n | n | n | x | x
CCC(ONc1ccccc1C(F)(F)F)(C(=O)NN(C)C)c1ccccc1 (stereo unspecified) | x | n | x | x | x | x | x | x
COC(=O)C1=C(C)N(CCc2ccc(OC)c(OC)c2)C(=O)/C1=C\c1ccc(O)cc1 | n | n | n | n | n | n | x | x
SMILES | hERG protect | KCNK3 block | KCNK9 inh | KCNQ1 block | KCNQ1 pot | Kir21 inh | KCNK3 inh conf | KCNK3 uninduced
C=CCOc1ccc(/C=N/NC(=O)C(C)Sc2ccccn2)cc1OC (stereo unspecified) | n | n | n | n | n | n | x | x
Cc1cc(NC(=O)CSc2nc3c([nH]c4ccccc43)c(=O)n2-c2cccc(C(F)(F)F)c2)no1 | n | -11 | n | n | n | n | 92 | n
COc1ccc(NC(=O)COC(=O)c2c3c(nc4ccccc24)CCCC3)cc1Cl | n | -9.1 | -9.7 | n | n | n | 120 | 0.15
Cn1c(SCCOc2ccccc2F)nc2ccccc2c1=O | n | -12.9 | n | n | n | n | 110.0 | n
CCOP(=O)(OCC)c1nc(-c2ccc(Br)cc2)oc1N1CCCCC1 | n | -10 | n | n | n | n | 102 | n
O=C(OCC(=O)N1CCCC1=O)c1ccc(F)c(S(=O)(=O)N2CCOCC2)c1 | n | n | n | n | n | n | x | x
Cc1ccc(NC(=O)c2ccc(Cl)c(S(=O)(=O)N3CCCCCC3)c2)nc1 | n | -9.7 | n | n | n | n | 115 | n
O=C(COc1ccc2ccccc2c1)Nc1cccnc1Cl | n | n | n | n | n | n | x | x
Cc1c(C(N)=O)cc([N+](=O)[O-])cc1[N+](=O)[O-] | x | n | x | x | x | x | x | x
CN1CCN(C2Cc3cc(F)ccc3Sc3ccc(Cl)cc32)CC1 (stereo unspecified) | n | -10.1 | n | n | n | n | 113.7 | n
O=C(COc1ccc2c(-c3ccccc3)cc(=O)oc2c1)Nc1ccc(CCO)cc1 | n | n | n | n | n | n | x | x
Cc1cc(C)c(OCC(=O)N(Cc2ccccc2)C2CCS(=O)(=O)C2)c(C)c1 (stereo unspecified) | n | n | n | n | n | n | x | x
CCOc1cc(/C=N/NS(=O)(=O)c2ccccc2)ccc1OS(=O)(=O)c1ccc(C)cc1 | n | -9.36 | n | n | n | n | 101.7 | n
O=[N+]([O-])c1ccc(N2CCN(C(=S)NC3CCCCC3)CC2)cc1 | n | -8.8 | n | n | n | n | 104 | n
O=C(NCCNCc1ccc(F)cc1)c1ccco1 | n | n | n | n | n | n | x | x
O=C(N/N=C/c1ccncc1)c1ccccc1[N+](=O)[O-] | n | n | n | n | n | n | x | x
COc1ccc(OCCSc2nc(C)nc3ccccc23)cc1 | n | -11.9 | n | n | n | n | 123.0 | n
Cn1c(SCc2ccc(Br)cc2)nc2ccccc2c1=O | n | -9.51 | n | n | n | n | 122.7 | 0.133
CCCCNC(=O)C(=O)N/N=C/c1ccc(OCc2ccccc2)cc1 | n | n | n | n | n | n | x | x
Cc1cnc(C(=O)N2CCCC(N3CCN(c4ccccc4C)CC3)C2)cn1 (stereo unspecified) | n | n | n | n | n | n | x | x
CC1=CC2=NC(=O)/C(=C\c3cccn3CCOc3ccccc3C)C(=N)N2O1 | n | -8.87 | n | n | n | n | 115.0 | 0.16
